Key:
[1] = Half life in Sprague-Dawley rat at 5 mg/kg, po by LC/MS/MS analysis; type: ADME, organism-based; conditions: in vivo
In short: (§1)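 Male SD rats, 180–240 g, 3 per compound; single dose of 1 mg/kg iv or 5 mg/kg po, dosing volume 5 mL/kg. Blood was sampled from 2 min to 24 h and centrifuged at 4 °C. Plasma underwent protein precipitation, then LC/MS/MS in SRM mode with an internal standard. Parameters were derived by noncompartmental analysis.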

[2] = Half life in Sprague-Dawley rat at 1 mg/kg, iv by LC/MS/MS analysis; type: ADME, organism-based; conditions: in vivo; in short: as §1
[3] = Apparent volume of distribution in Sprague-Dawley rat at 1 mg/kg, iv by LC/MS/MS analysis; conditions: in vivo
[4] = Cmax in Sprague-Dawley rat at 5 mg/kg, po by LC/MS/MS analysis; type: ADME, organism-based; parameters: dose 5 mg/kg, route oral; conditions: in vivo; in short: as §1
PC-3 = assay: Potency index, ratio of GDC-0449 IC50 to compound IC50 for human PC3 cells; type: functional
LS174T [5] = assay: Antitumor activity against human LS174T cells xenografted in BALB/C mouse assessed as tumor volume inhibition at 37.5 mg/kg, bid administered for 10 days measured twice per week; type: functional; conditions: 240 h, read-out: TGI
In short: (§2)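 Male BALB/c nude mice, 18–20 g, kept under SPF conditions. LS-174T cells at 2.5×10^7 cells/mL were injected s.c. into the right flank, and tumors were grown to about 100 mm3. Mice were randomized, n=6 treated and n=9 vehicle. Oral dosing ran qd or bid for 10 days; vehicle controls got the same volume of solvent. Tumor volume = length×width²/2, measured twice weekly. IR = (control − treated)/control for tumor weight or volume at day 10.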

LS174T [6] = assay: Antitumor activity against human LS174T cells xenografted in BALB/C mouse assessed as tumor volume inhibition at 75 mg/kg, bid administered for 10 days measured twice per week; conditions: 240 h, read-out: TGI
Mus musculus [7] = assay: Toxicity in BALB/C mouse xenografted with human LS174T cells assessed as mortality at 18.75 to 75 mg/kg, bid administered for 10 days; type: organism-based; conditions: in vivo, 240 h
In short: (§3)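 Male BALB/C nude mice (18–20 g) kept under SPF conditions. LS-174T cells at 2.5×10^7 cells/mL injected subcutaneously into the right flank. Once tumors reached about 100 mm3, mice were randomized to groups of 6 (vehicle group n = 9) and dosed orally once or twice daily for 10 days. Controls received solvent. Body weight and tumor volume were measured twice weekly and deaths recorded.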

LS174T [8] = assay: Antitumor activity against human LS174T cells xenografted in BALB/C mouse assessed as tumor weight inhibition at 75 mg/kg, bid administered for 10 days measured twice per week; type: functional; conditions: 240 h, read-out: TGI; in short: as §2
Rattus norvegicus = assay: Apparent volume of distribution in Sprague-Dawley rat at 5 mg/kg, po by LC/MS/MS analysis; conditions: in vivo
[9] = Mean resident time (0 to t) in Sprague-Dawley rat at 1 mg/kg, iv by LC/MS/MS analysis; type: ADME, organism-based; conditions: in vivo; in short: as §1
LS174T [10] = assay: Potency index, ratio of GDC-0449 IC50 to compound IC50 for human LS174T cells; type: functional
LS174T [11] = assay: Antitumor activity against human LS174T cells xenografted in BALB/C mouse assessed as tumor volume inhibition at 18.75 mg/kg, bid administered for 10 days measured twice per week; type: functional; conditions: 240 h, read-out: TGI; in short: as §2
[12] = Antiproliferative activity against human BxPC3 cells after 72 hrs by CellTiter-Glo luminescent cell viability assay; type: functional, cell-based; conditions: BXPC-3, 72 h
In short: (§4)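 Cells were grown in DMEM with 10% FBS, seeded at a density suited to each line, and left 24 h at 37 °C. Compounds were prepared in DMSO, diluted in medium over a concentration series starting at 100 µM, and applied for 72 h. CellTiter-Glo reagent was added for 30 min at room temperature before reading luminescence. IC50 came from four-parameter curve fitting.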

[13] = AUC (0 to t) in Sprague-Dawley rat at 5 mg/kg, po by LC/MS/MS analysis; type: ADME, organism-based; conditions: in vivo; in short: as §1
[14] = Oral bioavailability in Sprague-Dawley rat at 5 mg/kg; type: ADME, organism-based; conditions: in vivo; in short: as §1
[15] = Clearance in Sprague-Dawley rat at 5 mg/kg, po by LC/MS/MS analysis; type: ADME, organism-based; conditions: in vivo; in short: as §1
[16] = Inhibition of Sonic-induced hedgehog signalling in mouse NIH3T3 cells after 48 hrs by Gli-luciferase reporter assay; type: cell-based; conditions: NIH3T3, 48 h
In short: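 NIH3T3 cells stably carrying a Gli-luciferase reporter were kept in DMEM with 10% FBS and 1 µg/mL puromycin, then seeded at 2×10^4 cells/well overnight at 37 °C. Compounds at 0.05–300 nM (8 concentrations) were added in medium with 0.5% FBS and 0.7 µg/mL Sonic Hh agonist, n=4 wells, for 48 h. Readout was the Firefly/Renilla luciferase ratio in lysates.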

Mus musculus [17] = assay: Toxicity in BALB/C mouse xenografted with human LS174T cells assessed as loss of body weight at 18.75 to 75 mg/kg, bid administered for 10 days measured twice per week; type: organism-based; conditions: in vivo, 240 h; in short: as §3
[18] = Antiproliferative activity against human PC3 cells after 72 hrs by CellTiter-Glo luminescent cell viability assay; type: functional, cell-based; conditions: PC-3, 72 h; in short: as §4
LS174T [19] = assay: Antiproliferative activity against human LS174T cells after 72 hrs by CellTiter-Glo luminescent cell viability assay; type: functional, cell-based; in short: as §4
[20] = AUC (0 to t) in Sprague-Dawley rat at 1 mg/kg, iv by LC/MS/MS analysis; type: ADME, organism-based; conditions: in vivo
In short: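 Male SD rats, 3 per compound, 180–240 g, single iv dose at 1 mg/kg, dosing volume 5 mL/kg. Blood sampled at 2, 5, 15, 30 min and 1, 2, 4, 6, 8, 10, 24 h, then centrifuged at 4 °C. Plasma protein-precipitated and analysed by LC/MS/MS in SRM mode with internal standard. AUC(0-t) obtained by noncompartmental analysis.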

BXPC-3 = assay: Potency index, ratio of GDC-0449 IC50 to compound IC50 for human BxPC3 cells; type: functional
LS174T [21] = assay: Antitumor activity against human LS174T cells xenografted in BALB/C mouse assessed as tumor weight inhibition at 37.5 mg/kg, bid administered for 10 days measured twice per week; type: functional; conditions: 240 h, read-out: TGI; in short: as §2
[22] = Mean resident time (0 to t) in Sprague-Dawley rat at 5 mg/kg, po by LC/MS/MS analysis; type: ADME, organism-based; conditions: in vivo; in short: as §1
[23] = Cmax in Sprague-Dawley rat at 1 mg/kg, iv by LC/MS/MS analysis; type: ADME, organism-based; parameters: dose 1 mg/kg, route intravenous; conditions: in vivo; in short: as §1
LS174T [24] = assay: Antitumor activity against human LS174T cells xenografted in BALB/C mouse assessed as tumor weight inhibition at 18.75 mg/kg, bid administered for 10 days measured twice per week; type: functional; conditions: 240 h, read-out: TGI; in short: as §2
[25] = Clearance in Sprague-Dawley rat at 1 mg/kg, iv by LC/MS/MS analysis; type: ADME, organism-based; conditions: in vivo; in short: as §1

**Q.** Which half-life [1] does the source give for `Cc1ccc(CN2CCOCC2)cc1NC(=O)c1ccc(Nc2ncc(F)c(-c3ccc(OC(F)(F)F)cc3)n2)cc1` here?
**A.** 9.08 h

**Q.** And the half-life [2]?
**A.** 6.98 h

**Q.** And the Vd [3]?
**A.** 4.67 L/kg

**Q.** And the Cmax [4]?
**A.** 494 ng/mL

**Q.** And the Ratio IC50 (PC-3)?
**A.** 5.8

**Q.** What about the inhibition in vivo at 37.5 mg/kg (LS174T [5]) of the same compound?
**A.** 34.9%

**Q.** What about the inhibition in vivo at 75 mg/kg (LS174T [6]) of the same compound?
**A.** 33.1%

**Q.** What about the Activity (Mus musculus [7]) of the same compound?
**A.** Non-toxic

**Q.** What about the inhibition in vivo at 75 mg/kg (LS174T [8]) of the same compound?
**A.** 14.4%

**Q.** And the “Vd(app)” value (Rattus norvegicus)?
**A.** 12.03324 L/kg

**Q.** And the MRT last [9]?
**A.** 4.85 h

**Q.** And the Ratio IC50 (LS174T [10])?
**A.** 5

**Q.** And the inhibition in vivo at 18.75 mg/kg (LS174T [11])?
**A.** 34%

**Q.** And the IC50 [12]?
**A.** 14.5 µM

**Q.** And the AUC(0-t) [13]?
**A.** 4720 ng·h/mL

**Q.** What about the bioavailability [14] of the same compound?
**A.** 37.2%

**Q.** What about the CL/F [15] of the same compound?
**A.** 15.5 mL/min/kg

**Q.** And the IC50 [16]?
**A.** 0.00103 µM

**Q.** And the Activity (Mus musculus [17])?
**A.** Non-toxic

**Q.** What about the IC50 [18] of the same compound?
**A.** 11.6 µM

**Q.** What about the IC50 (LS174T [19]) of the same compound?
**A.** 9.1 µM

**Q.** What about the AUC(0-t) [20] of the same compound?
**A.** 2030 ng·h/mL

**Q.** What about the “Ratio IC50” value (BXPC-3) of the same compound?
**A.** 3

**Q.** And the inhibition in vivo at 37.5 mg/kg (LS174T [21])?
**A.** 17.3%

**Q.** And the MRT last [22]?
**A.** 7.42 h

**Q.** And the Cmax [23]?
**A.** 1010 ng/mL

**Q.** And the inhibition in vivo at 18.75 mg/kg (LS174T [24])?
**A.** 18.4%

**Q.** And the clearance [25]?
**A.** 7.75 mL/min/kg

— ChEMBL document CHEMBL3763021 (Eur J Med Chem, 2016)
